KLK7 zymogen act – proKLK7 (human) activation, primary screen; P49862; purified proKLK7, EDANS-DABCYL substrate fluorescence; 100% is mature enzyme control, 0% vehicle; activation, % at 7 µM; 370,000 tested, 0.9% active;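 active = activation above the mean of all tested compounds plus 3 SD, computed per campaign excluding outliers beyond control limits, cut at about 13% in these data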
Target sequence (P49862 whole entry, looked up): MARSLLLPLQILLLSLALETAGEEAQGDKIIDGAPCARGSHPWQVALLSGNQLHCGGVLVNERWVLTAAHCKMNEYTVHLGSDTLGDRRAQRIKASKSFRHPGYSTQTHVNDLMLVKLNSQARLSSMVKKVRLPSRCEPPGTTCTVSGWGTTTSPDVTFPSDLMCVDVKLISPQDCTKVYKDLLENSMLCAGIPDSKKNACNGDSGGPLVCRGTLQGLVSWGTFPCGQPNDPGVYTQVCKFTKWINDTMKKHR
proCasp7 act – counter-screen for procaspase-3 activators: activators of human procaspase-7; P55210; recombinant procaspase-7, Ac-DEVD-pNA absorbance 405 nm; D23A/D198A/D206A triple mutant, cannot self-cleave; scale: DMSO 0, 5 µM enzyme 100; activation, % at 8.5 µM; 330,000 tested, 0.093% active; AID 463210;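 active = percent activation above the screen-wide mean plus 3 SD, cut at about 25% in these data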
Target sequence (P55210 whole entry D23A/D198A/D206A): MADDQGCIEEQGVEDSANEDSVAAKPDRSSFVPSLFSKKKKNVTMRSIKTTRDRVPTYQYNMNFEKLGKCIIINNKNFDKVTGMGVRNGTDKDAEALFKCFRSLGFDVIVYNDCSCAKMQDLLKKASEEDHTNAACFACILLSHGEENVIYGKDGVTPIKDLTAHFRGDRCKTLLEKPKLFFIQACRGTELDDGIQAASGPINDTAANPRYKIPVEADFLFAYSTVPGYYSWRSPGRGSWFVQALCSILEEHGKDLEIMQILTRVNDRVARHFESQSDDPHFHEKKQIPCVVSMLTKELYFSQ
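Assay system: Uncleavable procaspase-7 mutant enzyme / Input: 2 µM procaspase-7 mutant as dispensed / Dosing: single nominal 8.5 µM compound dose, 0.8% DMSO final / Timing: 1 h enzyme–compound preincubation and 2 h substrate reaction, both 25 °C / Detection: p-Nitroaniline absorbance at 405 nm, read at 0 and 120 min / Replication: singlicate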
procasp3 activ – activates human procaspase-3; P42574; recombinant procaspase-3 D3A, Ac-DEVD-pNA absorbance 405 nm; activation, % at 8.5 µM; 330,000 tested, 0.11% active; AID 463141;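 active = activation above the mean of all tested compounds plus 3 SD, cut at about 21% in these data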
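assay system = Procaspase-3 D3A mutant | signal = absorbance at 405 nm, 0 and 120 min | times = 1 h preincubation plus 2 h reaction at 25 °C | repeats = single replicate | read-out = % activation between DMSO and enzyme-spiked controls | medium = Zinc-free HEPES saline buffer with Triton X-100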
Neddylation inh – cullin neddylation inhibition; TR-FRET cullin neddylation, biochemical; 360,000 tested, 0.58% active; AID 651699; calls only at 25 µM; in the data active = inhibition above about 36%
PC3 D3A act – activates human procaspase-3, dual activator counter-screen; 290 tested, under 10 active; recombinant PC-3 D3A, Ac-DEVD-pNA absorbance 405 nm; aspartates 9, 28, 175 changed to alanine; 100% = enzyme control; shares compounds with proCasp7 act; activation, % at 8.5 µM;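 active = mean percent activation across triplicates above a set limit taken from the earlier primary procaspase-3 screen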
Procasp7 act – confirmation of dual procaspase activators: human procaspase-7 activation; activation, % at 8.5 µM; shares compounds with proCasp7 act; recombinant procaspase-7, Ac-DEVD-pNA absorbance 405 nm; D23A/D198A/D206A mutant that cannot self-cleave; 290 tested, under 10 active;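 active = mean activation above a set limit carried over from the earlier primary screen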
Neddyl conf – confirmation of human cullin neddylation inhibitors; shares compounds with Neddylation inh; TR-FRET cullin neddylation biochemical assay; calls only at 25 µM; 1,800 tested, 13% active; in the data active = inhibition above about 40%;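 note: neddylation substrate is the cullin 1 ring ligase complex with SKP2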
proKLK7 act conf – proKLK7 activation, confirmation; shares compounds with KLK7 zymogen act; purified proKLK7, EDANS-DABCYL substrate fluorescence; scaled: vehicle 0, mature enzyme 100; activation, % at 7 µM; 3,200 tested, 68% active; AID 686949;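 active = activation, as change over the incubation, above the mean of all tested compounds plus 3 SD, cut at about 13% in these data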
EDANS-DABCYL int – optically interferes with EDANS-DABCYL signal, flagging KLK7 hits. shares compounds with KLK7 zymogen act. AID 686952. EDANS-DABCYL substrate fluorescence interference, no enzyme, 4 h; solvent 0%, active enzyme control 100%. activation, % at 7 µM. 3,200 tested, 80% active;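 active = activation above the all-compound mean plus 3 SD, ignoring values outside control-based bounds, cut at about 4.8% in these data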;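 note: value is the 4 h activation minus the activation read at time zero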
Large screens that a line does not name were inactive (follow-up assays come after a bar, where shown). Shown are actives, neighbours in structure and some others; about 1.6% of the full set was active somewhere.

C=CCN(CC#CCO)Cc1ccc(OC)cc1OC	none (no result: proCasp7 act, procasp3 activ, Neddylation inh)
Cc1c(CC(=O)N2C[C@H]3C[C@@H](C2)c2cccc(=O)n2C3)c(=O)oc2cc(O)c(Cl)cc12	KLK7 zymogen act 73 | proKLK7 act conf 60 | EDANS-DABCYL int 68
CCCCCCC(=O)N/N=C/c1c(O)n(CCCC)c(=S)[nH]c1=O	Neddylation inh active | Neddyl conf inactive
CCC(CO)NC(=O)C1C=C2c3cccc4[nH]cc(c34)CC2N(C)C1 (configuration not stated)	none (not shown: Neddylation inh)
O=C(CN1C(=O)[C@@H](Cc2ccc(O)cc2)N=C(c2ccccc2)c2ccccc21)NC1CCCCC1	none (no result: proCasp7 act, procasp3 activ, Neddylation inh)
Cc1ccc(-c2cc(-c3ccccc3)cc(-c3ccccc3)[n+]2-c2ccc(C(=O)O)cc2)cc1	Neddylation inh active | Neddyl conf active
O=C(NCCN1CCC2(CC1)C(=O)NCN2c1ccccc1)c1cccs1	none (no result: proCasp7 act, procasp3 activ, Neddylation inh)
NC(N)=N/N=C/c1ccc(N2CCOCC2)cc1	Neddylation inh active | Neddyl conf inactive
CCCC(=O)N1c2ccc(Cl)cc2C(c2ccccc2)=NCC1C(=O)NC(C)(C)C (configuration not stated)	none (no result: proCasp7 act, procasp3 activ, Neddylation inh)
COC1C(O)C(C)OC(OC2C(Oc3cccc4c(O)c5c(=O)oc6ccc(C)c7c(=O)oc(c34)c5c67)OC(C)C(O)C2O)C1O (configuration not stated)	Neddylation inh active (no result: proCasp7 act, procasp3 activ)
Cc1ccc2c(c1)=C/C(=C\c1c(O)[nH]c(=S)[nH]c1=O)C(=O)N=2	none (no result: KLK7 zymogen act, Neddylation inh)
O=c1ccc2cc(OC3O[C@H](CO)[C@@H](O)[C@H](O)[C@H]3O)c(O)cc2o1 (some centres not stated)	KLK7 zymogen act 53 (not shown: Neddylation inh) | proKLK7 act conf 59 | EDANS-DABCYL int 74
CC[C@@H](CO)NC(=O)[C@@H]1C=C2c3cccc4[nH]cc(c34)C[C@H]2N(C)C1	KLK7 zymogen act 19, Neddylation inh active (not shown: proCasp7 act, procasp3 activ) | proKLK7 act conf inactive | EDANS-DABCYL int inactive
Cc1ccc2c(C)c3ccc4ccccc4c3c[n+]2c1	Neddylation inh active (no result: proCasp7 act, procasp3 activ)
CCCCN1CCN(C(=O)COc2cc(=O)n(C)c3ccccc23)CC1	none (no result: proCasp7 act, procasp3 activ, Neddylation inh)
N#CCC[C@@H]1CC[C@]2(CCCN(Cc3ccccn3)C2)O1	none (no result: proCasp7 act, procasp3 activ, Neddylation inh)
CCCCn1c(O)c(/C=N/NC(=O)c2ccncc2)c(=O)[nH]c1=S	Neddylation inh active
O=C(O)c1ccc(-[n+]2c(-c3ccccc3)cc(-c3ccccc3)cc2-c2ccccc2)cc1	none
CCCCC(=O)N/N=C/c1c(O)n(CCc2ccc(OC)c(OC)c2)c(=O)[nH]c1=O	none
COc1cc2c(cc1OC)-c1c(OC)c(OC)cc3c1[C@H](C2)N(C)CC3	none
CCCCC(=O)N/N=C/c1c(O)n(CCc2ccccc2)c(=O)[nH]c1=O	Neddylation inh active | Neddyl conf inactive
COc1ccc([C@@H]2C[C@H]3[C@@H](CN2)CON3C)cc1	none (no result: proCasp7 act, procasp3 activ, Neddylation inh)
CN1CCN(c2ccc3c(c2)S(=O)(=O)c2ccccc2C3=O)CC1	KLK7 zymogen act 20 | proKLK7 act conf inactive | EDANS-DABCYL int 4.2
Cn1c(=O)c2c(nc(N/N=C/c3c(O)n(C4CCCCC4)c(=S)[nH]c3=O)n2C)n(C)c1=O	Neddylation inh active
CC1(O)CCC2C3CCC4=CC(=O)CCC4=C3C=CC21C (configuration not stated)	KLK7 zymogen act 14, Neddylation inh active (no result: proCasp7 act, procasp3 activ) | Neddyl conf inactive | proKLK7 act conf 13 | EDANS-DABCYL int 23
CC(C)CNC(=O)c1c(N)n(Cc2ccc3c(c2)OCO3)c2nc3ccccc3nc12	proCasp7 act 71 (not shown: Neddylation inh) | PC3 D3A act inactive | Procasp7 act inactive
CC(NC(=O)OCc1ccccc1)[P+](=O)O (configuration not stated)	none (no result: proCasp7 act, procasp3 activ, Neddylation inh)
COc1cc([C@H]2OC[C@H]3[C@@H]2CO[C@@H]3c2cc(OC)c(O[C@@H]3O[C@H](CO)[C@@H](O)[C@H](O)[C@H]3O)c(OC)c2)cc(OC)c1O[C@H]1O[C@@H](CO)[C@H](O)[C@@H](O)[C@@H]1O	none
Cc1c(CCC(=O)N2C[C@H]3C[C@@H](C2)c2cccc(=O)n2C3)c(=O)oc2c(C)c(O)ccc12	KLK7 zymogen act 84 (not shown: proCasp7 act, procasp3 activ, Neddylation inh) | proKLK7 act conf 73 | EDANS-DABCYL int 78
COc1cc2c(cc1OC)C(c1c(O)n(CCc3ccccc3)c(=S)[nH]c1=O)NCC2 (configuration not stated)	KLK7 zymogen act 95 (no result: Neddylation inh) | proKLK7 act conf 85 | EDANS-DABCYL int 84
COc1cc2c(cc1O)CC1c3c(cc(O)c(OC)c3-2)CCN1C (configuration not stated)	Neddylation inh active
O=C1CC=C2C3CC4N(CCC45c4cc(O)c(O)cc4N1C25)CC3=CCBr (configuration not stated)	Neddylation inh active (no result: proCasp7 act, procasp3 activ)
COC(=O)C1=C[C@H]([C@@H](C)[C@H](OC)c2ccccc2Br)[C@@H]2[C@H]1c1ccccc1N2C	none (no result: proCasp7 act, procasp3 activ, Neddylation inh)
Cc1ccccc1-n1c(O)c(/C=N/Nc2nc3c(c(=O)n(C)c(=O)n3C)n2C)c(=O)[nH]c1=S	none
Cc1ccc2c(c1)=NC(=O)/C(=C/c1c(O)[nH]c(=O)[nH]c1=O)C=2	KLK7 zymogen act 18 | proKLK7 act conf 46 | EDANS-DABCYL int 45
C=C1C(=O)C(C)=C2C(=O)N3Cc4[nH]c5ccccc5c4CC3(C(=O)OC)C12 (configuration not stated)	none (no result: proCasp7 act, procasp3 activ, Neddylation inh)
Cc1ccc(-c2cc(-c3ccc(C)cc3)[n+](-c3ccc(C(=O)O)cc3)c(-c3ccc(C)cc3)c2)cc1	Neddylation inh active
Cc1cccc(C(C)c2cnc[nH]2)c1C (configuration not stated)	none (no result: proCasp7 act, procasp3 activ, Neddylation inh)
CCOC(=O)CC[C@@H]1CC[C@]2(CCCN(Cc3cccnc3)C2)O1	none (no result: proCasp7 act, procasp3 activ, Neddylation inh)
CCOc1ccc(-c2cc(C)[n+](CCN3CCOCC3)c(-c3ccc(OCC)cc3)c2)cc1	KLK7 zymogen act 25 (not shown: Neddylation inh) | proKLK7 act conf 29 | EDANS-DABCYL int 28
Cc1ccc(-n2nc(C)cc2NC(=O)COc2cc(C)cc3oc(=O)c4c(c23)CCC4)cc1	Neddylation inh active | Neddyl conf inactive

Assay outcomes: PubChem BioAssay, several laboratories
